# Measurements collected from several papers.
Compound,tested on,assay,test system,conditions,endpoint,result
CN1CCN(c2ccc(-c3ccc4c(Nc5cnccn5)cnnc4c3)cc2)CC1,Trypanosoma cruzi,parasite growth,C2C12,"intracellular, amastigote",EC50,> 10 µM
O=C(NCc1cn(Cc2ccc(Cl)cc2)nn1)Nc1ccccc1Br,Huh-7,"cell growth or viability, CCK-8",,"50 µM, 72 h",viability,65.6%
CN1CCN(c2ccc(-c3ccc4nncc(Nc5ncccn5)c4c3)cc2)CC1,Trypanosoma cruzi,parasite growth,C2C12,"intracellular, amastigote",EC50,7.9 µM
O=C(Cn1ccnc1[N+](=O)[O-])NCc1ccccc1,Trypanosoma cruzi,parasite growth,"Vero, TULAHUEN","72 h, intracellular, amastigote",IC50,2.23 µM
O=C(Cn1ccnc1[N+](=O)[O-])NCc1ccccc1,Trypanosoma cruzi,parasite growth,,"72 h, epimastigote",IC50,1.57 µg/mL
COc1ccc(NC(=O)NCc2cn(Cc3ccc(Br)cc3)nn2)cc1,Huh-7,"cell growth or viability, CCK-8",,"50 µM, 72 h",viability,86%
O=C(NCc1cn(Cc2ccc(Cl)cc2)nn1)Nc1ccc(Cl)cc1,Huh-7,"cell growth or viability, CCK-8",,"50 µM, 48 h",viability,65.7%
COc1ccc(NC(=O)Nc2ccc(-c3cn(Cc4cccc(Cl)c4)nn3)cc2)cc1,Huh-7,"cell growth or viability, CCK-8",,"50 µM, 72 h",viability,82.5%
Cc1ccc(Nc2cnnc3cc(-c4ccc(N5CCN(C)CC5)cc4)ccc23)cn1,Trypanosoma cruzi,parasite growth,C2C12,"intracellular, amastigote",EC50,1.3 µM
O=C(NCc1cn(Cc2cccc(Cl)c2)nn1)Nc1ccc(Cl)cc1,Huh-7,"cell growth or viability, CCK-8",,"50 µM, 72 h",viability,82.2%
Cc1ccc(Nc2cnnc3cc(-c4cnc(N5CCCN(C)CC5)nc4)ccc23)cn1,Trypanosoma cruzi,parasite growth,C2C12,"intracellular, amastigote",EC50,> 10 µM
Cc1ccccc1Cn1cc(-c2cccc(NC(=O)Nc3ccc(F)cc3)c2)nn1,Huh-7,"cell growth or viability, CCK-8",,"50 µM, 48 h",viability,46%
O=C(NCc1cn(Cc2ccc(Br)cc2)nn1)Nc1ccc(Cl)cc1,Huh-7,"cell growth or viability, CCK-8",,"50 µM, 48 h",viability,88.2%
COc1ccc(NC(=O)Nc2cccc(-c3cn(Cc4ccc(Cl)cc4)nn3)c2)cc1,Huh-7,"cell growth or viability, CCK-8",,"50 µM, 48 h",viability,67.1%
O=C(NCc1cn(Cc2ccc(Br)cc2)nn1)Nc1ccccc1Br,Huh-7,"cell growth or viability, CCK-8",,"50 µM, 48 h",viability,61.2%
COc1ccc(NC(=O)NCc2cn(Cc3ccc(Cl)cc3)nn2)cc1,Huh-7,"cell growth or viability, CCK-8",,"50 µM, 72 h",viability,99%
O=C(Nc1ccc(-c2cn(Cc3ccc(Cl)cc3)nn2)cc1)Nc1ccccc1Br,Huh-7,"cell growth or viability, CCK-8",,"50 µM, 72 h",viability,87.2%
COc1ccc(Nc2cnnc3cc(-c4cnc(N5CCCN(C)CC5)nc4)ccc23)nc1,Trypanosoma cruzi,parasite growth,C2C12,"intracellular, amastigote",EC50,7.5 µM
COc1ccc(NC(=O)Nc2cccc(-c3cn(Cc4cccc(Cl)c4)nn3)c2)cc1,Huh-7,"cell growth or viability, CCK-8",,"50 µM, 48 h",viability,65.5%
CN1CCN(c2ccc(-c3ccc4c(Nc5ncccn5)cnnc4c3)cc2)CC1,Trypanosoma cruzi,parasite growth,C2C12,"intracellular, amastigote",EC50,2.6 µM
O=C(Nc1ccc(Cl)cc1)Nc1cccc(-c2cn(Cc3ccc(Cl)cc3)nn2)c1,Huh-7,"cell growth or viability, CCK-8",,"50 µM, 72 h",viability,15.6%
COc1ccc(Nc2cnnc3ccc(-c4ccc(N5CCN(C)CC5)cc4)cc23)cc1Cl,Trypanosoma cruzi,parasite growth,C2C12,"intracellular, amastigote",EC50,2.4 µM
COc1cc(C=O)ccc1OC1=C(Cl)C(=O)c2ccccc2C1=O,Alternaria alternata,"microbial growth, broth dilution",,,MIC,12 µg/mL
COc1ccc(NC(=O)Nc2ccc(-c3cn(Cc4ccc(Br)cc4)nn3)cc2)cc1,Huh-7,"cell growth or viability, CCK-8",,"50 µM, 72 h",viability,91.2%
